According to ChEMBL document CHEMBL3407479, “Structure-activity relationship for the oxadiazole class of antibiotics” (J Med Chem, 2015):
Values after ≈ are worked out from the molar mass of the structure shown.

Tests used:
Staphylococcus aureus [1] = experiment: Antibacterial activity against methicillin-sensitive Staphylococcus aureus ATCC 29213 after 16 to 20 hrs by broth microdilution method; type: functional
Streptococcus pyogenes = experiment: Antibacterial activity against Streptococcus pyogenes ATCC 49399 after 16 to 20 hrs by broth microdilution method; type: functional
[2] = test system: Staphylococcus epidermidis; experiment: Antibacterial activity against Staphylococcus epidermidis ATCC 35547 after 16 to 20 hrs by broth microdilution method; type: functional
Enterococcus faecium [3] = experiment: Antibacterial activity against vancomycin-resistant Enterococcus faecium 106 clinical isolate after 16 to 20 hrs by broth microdilution method
Enterococcus faecalis [4] = experiment: Antibacterial activity against vancomycin-resistant Enterococcus faecalis 99 clinical isolate after 16 to 20 hrs by broth microdilution method; type: functional
[5] = test system: Staphylococcus haemolyticus; experiment: Antibacterial activity against Staphylococcus haemolyticus ATCC 29970 after 16 to 20 hrs by broth microdilution method; type: functional
Enterococcus faecium [6] = experiment: Antibacterial activity against Enterococcus faecium NCTC 7171 after 16 to 20 hrs by broth microdilution method; type: functional
Enterococcus faecalis [7] = experiment: Antibacterial activity against vancomycin-susceptible Enterococcus faecalis 201 clinical isolate after 16 to 20 hrs by broth microdilution method; type: functional
Staphylococcus aureus [8] = experiment: Antibacterial activity against mecA-positive, ciprofloxacin/gentamicin/oxacillin/penicillin/linezolid-resistant Staphylococcus aureus NRS119 after 16 to 20 hrs by broth microdilution method; type: functional
[9] = Plasma protein binding in human at 10 uM after 6 hrs by equilibrium dialysis assay; type: ADME, cell-free
Bacillus licheniformis = experiment: Antibacterial activity against Bacillus licheniformis ATCC 12759 after 16 to 20 hrs by broth microdilution method; type: functional
Staphylococcus aureus [10] = experiment: Antibacterial activity against vancomycin/methicillin-resistant Staphylococcus aureus VRS1 clinical isolate after 16 to 20 hrs by broth microdilution method; type: functional
Streptococcus oralis = experiment: Antibacterial activity against Streptococcus oralis ATCC 9811 after 16 to 20 hrs by broth microdilution method; type: functional
Staphylococcus aureus [11] = experiment: Antibacterial activity against mecA-positive, methicillin/oxacillin/tetracycline-resistant and vancomycin/linezolid susceptible Staphylococcus aureus COL after 16 to 20 hrs by broth microdilution method; type: functional
HepG2 = experiment: Cytotoxicity against human HepG2 cells assessed as cell viability after 16 hrs by XTT assay; type: cell-based; settings: HepG2, 16 h
Summary of the method: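 HepG2 cells were run in triplicate in an XTT viability assay. IC50 was derived from the concentration–response data.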

Bacillus cereus = experiment: Antibacterial activity against Bacillus cereus ATCC 13061 after 16 to 20 hrs by broth microdilution method; type: functional
Enterococcus faecalis [12] = experiment: Antibacterial activity against Enterococcus faecalis ATCC 29212 after 16 to 20 hrs by broth microdilution method; type: functional
Staphylococcus aureus [13] = experiment: Antibacterial activity against mecA-positive, ciprofloxacin/gentamicin/oxacillin/penicillin/linezolid-resistant Staphylococcus aureus NRS120 after 16 to 20 hrs by broth microdilution method; type: functional
Enterococcus faecium [14] = experiment: Antibacterial activity against vancomycin-susceptible Enterococcus faecium 119-39A clinical isolate after 16 to 20 hrs by broth microdilution method; type: functional

SMILES	MIC (Staphylococcus aureus [1]) [µg/mL]	also measured
Fc1ccc(Oc2ccc(-c3noc(-c4n[nH]cc4Cl)n3)cc2)cc1	1 (≈ 2.8 µM)	MIC (Streptococcus pyogenes): > 128 µg/mL; MIC [2]: > 128 µg/mL; MIC (Enterococcus faecium [3]): > 128 µg/mL; MIC (Enterococcus faecalis [4]): > 128 µg/mL; MIC [5]: > 128 µg/mL; MIC (Enterococcus faecium [6]): 32 µg/mL (≈ 89.7 µM); MIC (Enterococcus faecalis [7]): > 128 µg/mL; MIC (Staphylococcus aureus [8]): 2 µg/mL (≈ 5.61 µM); PPB [9]: 94.5%; MIC (Bacillus licheniformis): > 128 µg/mL; MIC (Staphylococcus aureus [10]): 1 µg/mL (≈ 2.8 µM); MIC (Streptococcus oralis): > 128 µg/mL; MIC (Staphylococcus aureus [11]): > 128 µg/mL; IC50 (HepG2): 18.2 µg/mL (≈ 51 µM); MIC (Bacillus cereus): > 128 µg/mL; MIC (Enterococcus faecalis [12]): > 128 µg/mL; MIC (Staphylococcus aureus [13]): 64 µg/mL (≈ 179 µM); MIC (Enterococcus faecium [14]): > 128 µg/mL
OCC#Cc1c[nH]nc1-c1nc(-c2ccc(Oc3ccc(C(F)(F)F)cc3)cc2)no1	4 (≈ 9.38 µM)	
Fc1ccc(Oc2ccc(-c3noc(-c4c[nH]cn4)n3)cc2)cc1	≥ 128	
FC(F)(F)c1ccc(Oc2ccc(-c3noc(-c4n[nH]cc4NC4CCCCC4)n3)cc2)cc1	≥ 128	
Nc1cc(-c2nc(-c3ccc(Oc4ccc(F)cc4)cc3)no2)ccc1O	≥ 128	
Fc1ccc(-c2nc(-c3ccc(Oc4ccccc4)cc3)no2)cc1	≥ 128	
Nc1c[nH]c(-c2nc(-c3ccc(Oc4ccc(F)cc4)cc3)no2)c1	≥ 128	
CN[C@H](CC(C)C)C(=O)N[C@H]1C(=O)N[C@@H](CC(N)=O)C(=O)N[C@H]2C(=O)N[C@H]3C(=O)N[C@H](C(=O)N[C@H](C(=O)O)c4cc(O)cc(O)c4-c4cc3ccc4O)[C@H](O)c3ccc(c(Cl)c3)Oc3cc2cc(c3O[C@@H]2O[C@H](CO)[C@@H](O)[C@H](O)[C@H]2O[C@H]2C[C@](C)(N)[C@H](O)[C@H](C)O2)Oc2ccc(cc2Cl)[C@H]1O [VANCOMYCIN]		MIC (Streptococcus pyogenes): 0.6 µg/mL (≈ 0.414 µM); MIC [2]: 16 µg/mL (≈ 11 µM); MIC (Enterococcus faecium [3]): 256 µg/mL (≈ 177 µM); MIC (Enterococcus faecalis [12]): 2 µg/mL (≈ 1.38 µM)
Oc1ccc(-c2nc(-c3ccc(Oc4ccc(C(F)(F)F)cc4)cc3)no2)cc1F	2 (≈ 4.8 µM)	
CC(=O)Nc1ccc(-c2nc(-c3ccc(Oc4ccc(C(F)(F)F)cc4)cc3)no2)cc1	≥ 128	
COc1ccc(-c2nc(-c3ccc(Oc4ccccc4)cc3)no2)cc1[N+](=O)[O-]	≥ 128	
Nc1c[nH]nc1-c1nc(-c2ccc(Oc3ccc(C(F)(F)F)cc3)cc2)no1	4 (≈ 10.3 µM)	
Nc1ccc(-c2nc(-c3ccc(Oc4ccc(C(F)(F)F)cc4)cc3)no2)cc1	1 (≈ 2.52 µM)	
FC(F)(F)c1ccc(Oc2ccc(-c3noc(-c4c[nH]cn4)n3)cc2)cc1	2 (≈ 5.37 µM)	MIC (Streptococcus pyogenes): 128 µg/mL (≈ 344 µM); MIC [2]: 32 µg/mL (≈ 86 µM); MIC [5]: 16 µg/mL (≈ 43 µM); MIC (Enterococcus faecium [6]): 8 µg/mL (≈ 21.5 µM); MIC (Staphylococcus aureus [8]): 4 µg/mL (≈ 10.7 µM); PPB [9]: 93.5%; MIC (Staphylococcus aureus [10]): 1 µg/mL (≈ 2.69 µM); MIC (Streptococcus oralis): > 128 µg/mL; MIC (Staphylococcus aureus [11]): 32 µg/mL (≈ 86 µM); IC50 (HepG2): 31.5 µg/mL (≈ 84.6 µM)
Cl.c1ccc(Oc2ccc(-c3noc(C4CCCN4)n3)cc2)cc1 (stereo unspecified)	64	
O=[N+]([O-])c1c[nH]nc1-c1nc(-c2ccc(Oc3ccc(C(F)(F)F)cc3)cc2)no1	2 (≈ 4.79 µM)	
CCCCNc1c[nH]nc1-c1nc(-c2ccc(Oc3ccc(C(F)(F)F)cc3)cc2)no1	≥ 128	

SMILES	MIC (Staphylococcus aureus [1]) [µg/mL]	also measured
Oc1ccc(-c2nc(-c3ccc(Oc4ccc(F)cc4)cc3)no2)cn1	≥ 128	
FC(F)(F)c1ccc(Oc2ccc(-c3noc(-c4cc[nH]n4)n3)cc2)cc1	≥ 128	
COc1ccc(-c2nc(-c3ccc(Oc4ccc(C(F)(F)F)cc4)cc3)no2)cc1[N+](=O)[O-]	≥ 128	
Fc1ccc(Oc2ccc(-c3noc(-c4cc[nH]c4)n3)cc2)cc1	≥ 128	
FC(F)(F)c1ccc(Oc2ccc(-c3noc(-c4cn[nH]n4)n3)cc2)cc1	16 (≈ 42.9 µM)	
FC(F)(F)c1ccc(Oc2ccc(-c3noc(-c4n[nH]cc4I)n3)cc2)cc1	2 (≈ 4.01 µM)	
CC(=O)N1CCC(c2nc(-c3ccc(Oc4ccc(F)cc4)cc3)no2)CC1	≥ 128	
O=C1C[C@H](c2nc(-c3ccc(Oc4ccc(C(F)(F)F)cc4)cc3)no2)CN1	≥ 128	
O=c1[nH]c(-c2ccc(Oc3ccccc3)cc2)no1	≥ 128	
Oc1c(F)cc(-c2nc(-c3ccc(Oc4ccc(C(F)(F)F)cc4)cc3)no2)cc1F	2 (≈ 4.6 µM)	
CC(C)c1cc(-c2nc(-c3ccc(Oc4ccc(F)cc4)cc3)no2)n[nH]1	≥ 128	
Nc1ccc(-c2nc(-c3ccc(Oc4ccccc4)cc3)no2)cc1F	≥ 128	
FC(F)(F)c1ccc(Oc2ccc(-c3noc(-c4c[nH]c5ncccc45)n3)cc2)cc1	≥ 128	
O=[N+]([O-])c1c[nH]c(-c2nc(-c3ccc(Oc4ccc(F)cc4)cc3)no2)c1	≥ 128	
Fc1ccc(Oc2ccc(-c3noc(-c4ccc5[nH]ccc5c4)n3)cc2)cc1	1 (≈ 2.69 µM)	
O=[N+]([O-])c1ccc(-c2nc(-c3ccc(Oc4ccc(C(F)(F)F)cc4)cc3)no2)cc1	≥ 128	

Further lines, with some results ahead:

MIC (Staphylococcus aureus [1]) [µg/mL]	SMILES	also measured
8 (≈ 20.8 µM)	C=CCOc1cc(N)ccc1-c1nc(-c2ccc(Oc3ccccc3)cc2)no1	
≥ 128	Cc1ccc(S(=O)(=O)N2CCC(c3nc(-c4ccc(Oc5ccc(F)cc5)cc4)no3)CC2)cc1	
8 (≈ 19.2 µM)	O=[N+]([O-])c1c[nH]c(-c2nc(-c3ccc(Oc4ccc(C(F)(F)F)cc4)cc3)no2)c1	
≥ 128	Fc1ccc(Oc2ccc(-c3noc(-c4n[nH]c5ccccc45)n3)cc2)cc1	
≥ 128	Fc1ccc(Oc2ccc(-c3noc(-c4c[nH]c5ncccc45)n3)cc2)cc1	
≥ 128	O=C(O)c1ccc(-c2nc(-c3ccc(Oc4ccc(F)cc4)cc3)no2)cc1	
≥ 128	Oc1ccccc1-c1nc(-c2ccc(Oc3ccccc3)cc2)no1	
0.5 (≈ 1.38 µM)	CC(C)Nc1c[nH]nc1-c1nc(-c2ccc(Oc3ccccc3)cc2)no1	
≥ 128	Cc1nc(-c2ccc(Oc3ccccc3)cc2)no1	
≥ 128	Fc1ccc(Oc2ccc(-c3noc(-c4ccc(Br)cc4)n3)cc2)cc1	
≥ 128	Nc1cncc(-c2nc(-c3ccc(Oc4ccc(F)cc4)cc3)no2)c1	
≥ 128	FC(F)(F)c1ccc(Oc2ccc(-c3noc(-c4nc[nH]n4)n3)cc2)cc1	
≥ 128	Nc1cncc(-c2nc(-c3ccc(Oc4ccc(C(F)(F)F)cc4)cc3)no2)c1	
≥ 128	COc1cc(-c2nc(-c3ccc(Oc4ccc(C(F)(F)F)cc4)cc3)no2)ccc1O	
≥ 128	NS(=O)(=O)c1ccc(-c2nc(-c3ccc(Oc4ccc(C(F)(F)F)cc4)cc3)no2)cc1	
≥ 128	CS(=O)(=O)Nc1ccc(-c2nc(-c3ccc(Oc4ccc(C(F)(F)F)cc4)cc3)no2)cc1	
1 (≈ 2.87 µM)	Oc1ccc(-c2nc(-c3ccc(Oc4ccc(F)cc4)cc3)no2)cc1	
≥ 128	O=P(O)(O)c1ccc(-c2nc(-c3ccc(Oc4ccc(F)cc4)cc3)no2)cc1	
32	Cl.c1ccc(Oc2ccc(-c3noc(C4CCNCC4)n3)cc2)cc1	
≥ 128	c1ccc(Oc2ccc(-c3noc(-c4ccncc4)n3)cc2)cc1	
16 (≈ 50.1 µM)	Nc1c[nH]nc1-c1nc(-c2ccc(Oc3ccccc3)cc2)no1	

MIC (Staphylococcus aureus [1]) [µg/mL]	SMILES	also measured
2 (≈ 5.03 µM)	N#Cc1c[nH]nc1-c1nc(-c2ccc(Oc3ccc(C(F)(F)F)cc3)cc2)no1	
≥ 128	Cc1ccc(S(=O)(=O)N2CCC(c3nc(-c4ccc(Oc5ccccc5)cc4)no3)CC2)cc1	
≥ 128	COc1ccc(-c2nc(-c3ccc(Oc4ccccc4)cc3)no2)cc1N	
≥ 128	Fc1ccc(Oc2ccc(-c3noc(-c4cc[nH]n4)n3)cc2)cc1	
≥ 128	Nc1ccc(-c2nc(-c3ccc(Oc4ccccc4)cc3)no2)c(O)c1	
1 (≈ 2.72 µM)	O=[N+]([O-])c1c[nH]nc1-c1nc(-c2ccc(Oc3ccc(F)cc3)cc2)no1	
≥ 128	Nc1cc(-c2nc(-c3ccc(Oc4ccc(F)cc4)cc3)no2)cnc1O	
≥ 128	c1ccc(Oc2ccc(-c3noc(-c4ccc5[nH]ncc5c4)n3)cc2)cc1	
2 (≈ 4.82 µM)	Nc1ccc(-c2nc(-c3ccc(Oc4ccc(C(F)(F)F)cc4)cc3)no2)cc1F	
≥ 128	FC(F)(F)c1ccc(Oc2ccc(-c3noc(-c4n[nH]cc4NC4CCCC4)n3)cc2)cc1	
≥ 128	CCOP(=O)(OCC)c1ccc(-c2nc(-c3ccc(Oc4ccc(F)cc4)cc3)no2)cc1	
≥ 128	C[Si](C)(C)C#Cc1c[nH]nc1-c1nc(-c2ccc(Oc3ccc(C(F)(F)F)cc3)cc2)no1	
≥ 128	O=C1C[C@@H](c2nc(-c3ccc(Oc4ccc(C(F)(F)F)cc4)cc3)no2)CN1	
2 (≈ 5.66 µM)	c1ccc(Oc2ccc(-c3noc(-c4ccc5[nH]ccc5c4)n3)cc2)cc1	
≥ 128	O=C1CC(c2nc(-c3ccc(Oc4ccc(C(F)(F)F)cc4)cc3)no2)NC(=O)N1 (stereo unspecified)	
≥ 128	COc1cc(-c2nc(-c3ccc(Oc4ccccc4)cc3)no2)ccc1N	
≥ 128	NS(=O)(=O)c1ccc(-c2nc(-c3ccc(Oc4ccc(F)cc4)cc3)no2)cc1	
16 (≈ 47.4 µM)	Nc1c[nH]nc1-c1nc(-c2ccc(Oc3ccc(F)cc3)cc2)no1	
2 (≈ 5.73 µM)	O=[N+]([O-])c1c[nH]nc1-c1nc(-c2ccc(Oc3ccccc3)cc2)no1	
8 (≈ 23.2 µM)	Oc1ccc(Cc2nc(-c3ccc(Oc4ccccc4)cc3)no2)cc1	
≥ 128	CC(C)CNc1c[nH]nc1-c1nc(-c2ccc(Oc3ccc(C(F)(F)F)cc3)cc2)no1	
